# Sampled rows, rich in hits. Any-hit rate of the full collection: about 1.5%.
# APJ antag: antagonists of human APJ apelin receptor. inhibition, % at 20 µM. 330,000 compounds, 0.32% hits. P35414. CHO-K1 APJ beta-arrestin complementation, luminescence;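 active means inhibition above about 40% at 20 µM, limit read from the data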;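 further: cells challenged with 10 nM apelin-13 agonist together with compound; plate controls were apelin-13 plus DMSO wells for no effect and DMSO wells lacking apelin-13 for full effect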
# CXCR6 block: inhibitors of human CXCR6 receptor | CHO-K1 PathHunter CXCR6 beta-arrestin, luminescence | O00574 | inhibition, % at 20 µM | 360,000 compounds, 0.36% hits; in the data active means inhibition above about 34%, passing the limit was not always enough;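 further: antagonist mode with CXCL16 agonist at 10 nM final; 0% = 10 nM CXCL16 with DMSO and 100% = unstimulated wells without agonist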
# CCR6 antag: blocks CCL20-driven beta-arrestin recruitment at human CCR6; P51684; CHO-K1 CCR6 PathHunter beta-arrestin, luminescence, CCL20-stimulated; inhibition, % at 20 µM; 340,000 compounds, 0.49% hits;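 active means compounds whose inhibition of the agonist-driven luminescence signal at 20 µM reaches about 50%, limit read from the data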;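 further: cells stimulated with CCL20 at 14 nM final; plate controls were DMSO with CCL20 for no effect and DMSO without agonist for full effect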
# APJ agonist: activates the human apelin receptor APJ | activation, % at 20 µM | AID 2520 | 330,000 compounds, 0.11% hits | CHO-K1 APJ PathHunter beta-arrestin, luminescence; 0% DMSO wells, 100% apelin;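 active means activation more than six SD over the plate average, tested at 20 µM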;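 further: 0% = DMSO alone and 100% = apelin-13 at 10 nM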
#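 Assay system: CHO-K1 cells stably expressing ProLink-tagged human APJ and arrestin–beta-gal acceptor. Compound dosing: 20 µM single point, 1% DMSO. Times: 16-18 h seeding, 90 min dark compound exposure, 60 min detection. Detection: beta-gal luminescence. Evaluation: APJ–arrestin association signal. Controls: negative DMSO alone, positive Apelin-13 at 10 nM.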
# EBI2 antag: EBI2 (human) antagonism; P32249; EBI2 beta-arrestin recruitment, luminescence, 7a,25-OHC stimulated; inhibition, % at 5 µM; 360,000 compounds, 0.81% hits; in the data active means inhibition above about 38%;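 further: enzyme fragment complementation signal reports receptor beta-arrestin coupling in cells; 0% = agonist plus DMSO wells and 100% = wells without agonist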
# Target sequence (P32249 whole entry, looked up, the tested form may be a part): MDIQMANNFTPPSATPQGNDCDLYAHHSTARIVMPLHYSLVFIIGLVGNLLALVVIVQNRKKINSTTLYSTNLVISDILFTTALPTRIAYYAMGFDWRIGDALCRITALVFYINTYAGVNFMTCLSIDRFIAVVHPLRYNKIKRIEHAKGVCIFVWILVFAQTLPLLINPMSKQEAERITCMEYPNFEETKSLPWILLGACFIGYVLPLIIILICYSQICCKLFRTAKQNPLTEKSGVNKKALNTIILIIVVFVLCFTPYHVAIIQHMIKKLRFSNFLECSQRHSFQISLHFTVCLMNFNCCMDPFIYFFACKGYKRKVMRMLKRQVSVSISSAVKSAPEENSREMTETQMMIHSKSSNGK
# EBI2 conf: EBI2 (human) antagonism, single concentration confirmation. 2,400 compounds, 29% hits. shares compounds with EBI2 antag. inhibition, % at 5 µM. EBI2 beta-arrestin luminescence, 7a,25-OHC antagonism. AID 651997;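 active means inhibition of at least 50%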
# EBI2 ag: EBI2 agonism counter-screen | 2,400 tested, under 10 active | shares compounds with EBI2 antag | AID 652000 | activation, % at 5 µM | EBI2-expressing cells, agonist mode, luminescence, 60 min; 0% vehicle, 100% 7α,25-dihydroxycholesterol control;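 active means activation of at least 50%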
# bGal counter: inhibits E. coli beta-galactosidase, counter-screen for EBI2 antagonists; inhibition, % at 5 µM; purified beta-galactosidase, luminescent Galacton Star, 15 min; 2,400 compounds, 1% hits; shares compounds with EBI2 antag;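 active means replicate-average signal at least 3 plate SD below neutral wells, shown as high inhibition, flagging enzyme-inhibiting false positives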;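 further: 0% = DMSO wells with enzyme and 100% = wells lacking enzyme; higher means stronger loss of beta-gal luminescence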
# * marks the source's active call; other numbers are inactive results; . = no result given.
SMILES,APJ antag,CXCR6 block,CCR6 antag,APJ agonist,EBI2 antag,EBI2 conf,EBI2 ag,bGal counter
Cc1ccc(S(=O)(=O)N2CCCN(C(=O)c3cc4ccccc4[nH]3)CC2)cc1,-6,-2,13,-3,54*,34,1,10
COc1ccc(C2=CC(=O)C[C@H](c3ccc(Cl)cc3)C2)cn1,11,2,15,-2,50*,40,0,-13
CCC(C)(O)c1cnc(CC(C)C)c(=O)n1O (configuration not stated),.,3,.,.,2,.,.,.
COc1ccc(OC)c(S(=O)(=O)N2CCN(CC(O)COc3ccc(C#N)cc3)CC2)c1 (configuration not stated),7,-10,-11,0,45*,6,0,11
Cc1ccc2nc(-c3cccnc3)cc(C(=O)Nc3ccccc3[N+](=O)[O-])c2c1,-31,1,7,21,48*,61*,1,5
COc1ccc(C(=O)Nc2ccc(N3CCN(Cc4ccccc4)CC3)cc2)cc1,8,-7,-9,-1,-8,.,.,.
CCOc1ccc(N=CNc2ccc(OCC)cc2)cc1,3,-14,23,0,56*,48,0,4
CC1=C(C(=O)N(C(C)C)C(C)C)CC(CC(=O)NCCN2CCOCC2)C(=O)N1Cc1ccc(C(C)(C)C)cc1 (configuration not stated),.,-4,.,.,-5,.,.,.
COc1ccc(C(=O)N2CCN(S(=O)(=O)c3ccc(C)cc3C)CC2)cc1OC,13,-3,-1,1,48*,51*,2,7
Cc1ccc2c(c1)cc(C(=O)N1CCN(c3ccccn3)CC1)n2C,9,14,9,-3,47*,34,-2,-9
COc1ccccc1N1CCN(C(=O)c2oc3cc(C)c(C)cc3c2C)CC1,.,-4,12,.,59*,32,1,8
Cc1ccc(-c2nnc(SCC(=O)NNC(=O)COc3ccccc3C)n2C)cc1,6,0,1,-4,53*,9,-1,-4
Cc1ccccc1CSCCNC(=O)COc1ccc(Cl)cc1,-12,6,19,-1,55*,45,1,-1
CCOC(=O)C1CCN(c2nc3ccccc3nc2C(C#N)C(=O)OCCOC)CC1 (configuration not stated),18,13,27,-5,22,.,.,.
COC(=O)[C@@]1(Cc2ccc(F)cc2)[C@H]2C(CC(=O)C(=O)N3CCCC3)C(=O)C[C@H]2CN1C(=O)c1ccccc1 (some centres not stated),.,7,.,.,-12,.,.,.
COc1ccc([C@H]2CC(=O)C=C(c3ccc(Cl)c(Cl)c3)C2)cc1,5,2,17,0,80*,57*,0,8
COc1ccc(NC(=O)CN(C)C(=O)c2ccc3c(c2)CC(c2ccccc2)OC3=O)cc1 (configuration not stated),.,-8,.,.,49*,16,0,-12
COc1ccc(/C=C/C(=O)OCC(=O)NCCc2ccccc2)c(OC)c1,-1,-1,16,-3,-5,.,.,.
O=C1C=C(N2CCOCC2)CCC1,-54,-1,-3,-3,0,.,.,.
COCCCn1cc(CN2CC(N3CCN(CCO)CC3)CS2(=O)=O)nn1 (configuration not stated),.,-2,.,.,-7,.,.,.
O=C(COc1ccccc1)N1CCN(C(=O)c2ccc([N+](=O)[O-])cc2)CC1,-13,1,1,-3,53*,38,2,-6
CCOc1ccc(C2NC(=O)NC(C)=C2C(=O)OCc2ccccc2)cc1 (configuration not stated),9,4,-1,-1,2,.,.,.
CC(C)C[C@@H](CNCC(=O)[C@H](Cc1ccccc1)NC(=O)c1[nH]cnc1C(=O)N[C@@H](C)CN)NC(=O)c1nc[nH]c1C(=O)N[C@@H](C)C(=O)O,.,2,15,.,0,.,.,.
O=C(CN1CCN(S(=O)(=O)c2ccc(Br)cc2)CC1)N/N=C/c1ccncc1,19,-17,4,-3,54*,32,0,7
Cc1cc(NC(=O)CSc2nc3cc(Cl)ccc3o2)no1,29,12,19,-1,1,.,.,.
SMILES,APJ antag,CXCR6 block,CCR6 antag,APJ agonist,EBI2 antag,EBI2 conf,EBI2 ag,bGal counter
Cc1ccc(C2=NS(=O)(=O)N(C)C(C(=O)NCc3ccccc3)=C2)cc1,1,0,11,-3,-3,.,.,.
CSc1ccc(C2=CC(=O)C[C@H](c3ccc4c(c3)OCO4)C2)cc1,0,2,11,-4,41*,28,-1,-4
CCOC(=O)/C=C/C(=O)Nc1cc(S(=O)(=O)Nc2ccc(OC)cc2)ccc1N1CCOCC1,-51,-2,10,8,75*,72*,1,11
Cc1ccc2c(c1)[C@H]1[C@H](CO2)[C@H](c2ccccc2)[C@]2(C)C(=O)N(Cc3ccc(Cl)cc3)CC(=O)N12,-2,8,14,-3,48*,31,-1,-9
CCOC(=O)C1CCCN(C2=NC(=O)/C(=C/c3ccc(OC)cc3OC)S2)C1 (configuration not stated),7,6,12,-2,10,.,.,.
N#Cc1cc2c(nc1SCC(=O)Nc1sc3c(c1C#N)CCC3)CCCC2,5,-7,-17,-2,18,.,.,.
C/C=C\C=C\C(=O)N1CC2(CC(c3cccc(NC(=O)COc4ccc(Cl)cc4)c3)=NO2)C[C@H]1C(N)=O (some centres not stated),-38,-8,-4,9,48*,47,1,5
CCC(C)Sc1ccc(-c2nc3ccc(C)cn3c2NCc2ccccc2)cc1 (configuration not stated),19,6,12,2,47*,24,1,6
COc1cc2c(cc1OC)C(CNC(=O)C=Cc1cc(OC)c(OC)c(OC)c1)C2 (configuration not stated),.,-3,.,.,50*,32,1,4
O=C(NC1CCCCCC1)c1ccc(=O)n(Cc2ccccc2)n1,11,13,19,0,46*,35,0,7
Cc1ccc(Cl)cc1-c1cc(C(=O)N2CCN(c3ccncc3)CC2)[nH]n1,.,-4,.,.,2,.,.,.
COc1ccc(Cl)cc1-c1cc(C(=O)N[C@H](C)c2ccccc2)[nH]n1,.,-4,.,.,-4,.,.,.
COc1ccc(C(=O)N2CCC(C(=O)N3CCN(c4ccccc4)CC3)CC2)cc1,-17,11,15,-2,22,.,.,.
O=C1N=C(N2CCCCC2)S/C1=C\c1ccc(Cl)cc1,15,0,14,-1,86*,55*,0,10

# Bioassay records as filed in PubChem.
